Results collected from several papers.
Each line is one published result; the experiments were not run side by side.
Organism: Staphylococcus aureus
Read-out: microbial growth

The MIC of `CCOc1ccc(-c2nc3ccc(C)cc3[nH]2)cc1` is reported as 256 µg/mL (broth dilution; ATCC43300 MRSA; drug-resistant strain).
The MIC of `COC(=O)c1cc(-c2cccc(NC(=S)Nc3cccc(Br)c3)c2)on1` is reported as > 64 µg/mL (broth dilution; ATCC29213).
The MIC of `COc1cc(C)c(Cc2cnc(N)nc2N)cc1OC` is reported as ~16.6 µM (broth dilution).
`CC1(C)CC[C@]2(C(=O)O)CC[C@]3(C)C(=CC[C@@H]4[C@@]5(C)CC[C@H](O)C(C)(C)[C@@H]5CC[C@]43C)[C@@H]2C1` has an MIC of 128 µg/mL (ATCC29213).
For `COC(=O)c1cc(-c2cccc(NC(=S)Nc3ccccc3)c2)on1`, the MIC was > 64 µg/mL (broth dilution; ATCC29213).
`CCCCCCCCCCCCCCCC(=O)CP(=O)(O)O` gave an MIC of 100 µg/mL (ATCC33591 MRSA; drug-resistant strain).
`CN[C@H](CC(C)C)C(=O)N[C@H]1C(=O)N[C@@H](CC(N)=O)C(=O)N[C@H]2C(=O)N[C@H]3C(=O)N[C@H](C(=O)N[C@H](C(=O)O)c4cc(O)cc(O)c4-c4cc3ccc4O)[C@H](O)c3ccc(c(Cl)c3)Oc3cc2cc(c3O[C@@H]2O[C@H](CO)[C@@H](O)[C@H](O)[C@H]2O[C@H]2C[C@](C)(N)[C@H](O)[C@H](C)O2)Oc2ccc(cc2Cl)[C@H]1O` gave an MIC of 0.39 µg/mL (ATCC33592; drug-resistant strain).
With `c1ccc(CCOC2CCCc3c2[nH]c2ccccc32)cc1` (stereo not shown) the MIC was > 16 µg/mL (broth dilution; VISA).
With `CCOc1ccc(-c2nc3ccccc3[nH]2)cc1` the MIC was 512 µg/mL (broth dilution; ATCC43300 MRSA; drug-resistant strain).
With `CCCCCCCCCCCCCCCC(=O)C(F)(F)P(=O)(O)O` the MIC was 100 µg/mL (ATCC33591 MRSA; drug-resistant strain).
The MIC of `Cc1ccc2nc(-c3ccc(F)cc3)[nH]c2c1` is reported as 128 µg/mL (broth dilution; ATCC43300 MRSA; drug-resistant strain).
With `O=C(Nc1ccc(O)cc1)Nc1ccc(Cl)c(C(F)(F)F)c1` the MIC was 100 µM (NCTC8325).
`Clc1ccccc1-c1nc2ccccc2[nH]1` has an MIC of 128 µg/mL (broth dilution; ATCC43300 MRSA; drug-resistant strain).
`COC(=O)c1cc(-c2cccc(NC(=O)Nc3ccccc3F)c2)on1` has an MIC of > 64 µg/mL (broth dilution; ATCC29213).
The MIC of `CSc1ccc(-c2nc3ccc(C)cc3n2Cc2ccccc2)cc1` is reported as 256 µg/mL (broth dilution; ATCC43300 MRSA; drug-resistant strain).
`NC[C@H]1O[C@H](O[C@H]2[C@H](O)[C@@H](O[C@H]3O[C@H](CO)[C@@H](O)[C@H](N)[C@H]3O)[C@H](N)C[C@@H]2N)[C@H](O)[C@@H](O)[C@@H]1O` gave an MIC of 256 µg/mL (USA300).
`COC[C@H]1OC(=O)c2coc3c2[C@@]1(C)C1=C(C3=O)[C@@H]2CCC(=O)[C@@]2(C)C[C@H]1OC(C)=O` has an MIC of > 30 µM (NCTC8325).
With `Cc1ccc2nc(-c3ccc(Cl)c(Cl)c3)[nH]c2c1` the MIC was 32 µg/mL (broth dilution; ATCC43300 MRSA; drug-resistant strain).
With `COC(=O)c1cc(-c2cccc(NC(=O)Nc3ccc(Cl)c(C(F)(F)F)c3)c2)on1` the MIC was > 64 µg/mL (broth dilution; ATCC29213).
